Screening data deposited in PubChem by several laboratories.
Diaph act CS: counter-screen for diaphorase-based assays: diaphorase activators and chemical reducers. Diaphorase/resazurin coupled assay, resorufin fluorescence, 16 min; hits give high values; 1 = vehicle wells, 0 = NADH-free wells. activation factor at 20 µM. hit rate 0.005% among 190,000. AID 1229;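 active means diaphorase activity raised at least twofold by the compound at 20 µM; inactive means activation factor below 2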
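Assay system: bacterial diaphorase enzyme (C. kluyveri) / Input: enzyme 0.07 U/mL final / Medium: 50 mM HEPES pH 7.4 with 4.542 mM MgCl2, 0.005% Tween 20 / Doses: single compound dose of 20 µM, 1% DMSO final / Incubation: 16 min enzyme reaction, ambient temperature / Signal: fluorescence, excitation 544 nm and emission 590 nm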
PMI act hi M6P: PMI (human) activation, high substrate; P34949; coupled PMI enzyme assay, resazurin fluorescence, 20 min; hits give high values; 1 = untreated enzyme, 0 = substrate-free blank; activation factor at 20 µM; hit rate 0.34% among 190,000; AID 1216;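 active means activation factor of 2 or more at 20 µM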
Target sequence (P34949 whole entry, looked up): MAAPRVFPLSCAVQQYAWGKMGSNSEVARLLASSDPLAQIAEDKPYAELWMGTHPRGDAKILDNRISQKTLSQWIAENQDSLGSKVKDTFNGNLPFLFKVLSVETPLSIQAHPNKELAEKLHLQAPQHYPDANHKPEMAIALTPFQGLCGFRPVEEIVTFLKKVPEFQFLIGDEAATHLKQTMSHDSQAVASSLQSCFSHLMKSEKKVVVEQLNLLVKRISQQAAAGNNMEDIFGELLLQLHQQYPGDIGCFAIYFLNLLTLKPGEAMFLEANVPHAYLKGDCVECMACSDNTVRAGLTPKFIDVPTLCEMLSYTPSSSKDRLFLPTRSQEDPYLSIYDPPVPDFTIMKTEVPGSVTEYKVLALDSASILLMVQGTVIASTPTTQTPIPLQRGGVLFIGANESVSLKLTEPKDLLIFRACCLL
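Test system: human phosphomannose isomerase with PGI, G6PDH, diaphorase coupling enzymes; Amount: PMI at 15 ng/mL final; Reagent: Mannose-6-phosphate 1.0 mM (near-saturating) plus 0.22 mM NADP+; Timing: 20 min, room temperature; Technique: resorufin fluorescence at Ex 544/Em 590 nm; Dosing: 20 µM single dose.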
PMI act: activators of human phosphomannose isomerase; P34949; purified human PMI, coupled resazurin fluorescence, 20 min; hits give high values; 1 = vehicle control, 0 substrate-free wells; activation factor at 20 µM; hit rate 0.005% among 190,000; AID 1214;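 active means activation factor of 2 or more at 20 µM, relative to plate controls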
WT yeast gro inh: growth inhibition of WT yeast, mitochondrial fusion screen | AID 1362 | inhibition, % at 10 µM | mitochondrial fusion phenotypic screen, WT strain | hit rate 2.1% among 190,000; in the data active means inhibition above about 58%; tested in S. cerevisiae
Lmaj promast: reduces viability of Leishmania major promastigotes; hit rate 9% among 200,000; AID 1063; resazurin fluorescence viability; inhibition, % at 10 µM; in the data active means inhibition above about 50%;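 further: promastigotes grown with compound for 44 hours at 28 °C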
* hit, by the source's call; . = not tested or not shown. Most compounds without a hit are left out; they make up all but 10% or so of the library.

SMILES	Diaph act CS	PMI act hi M6P	PMI act	WT yeast gro inh	Lmaj promast
CC(=O)Nc1ccc(C(=O)N/N=C/c2ccccc2OCc2ccccc2)cc1	0.9	1	1	1	-1
CCC(CC)C(=O)c1c[nH]c(C(=O)N2CCN(c3ccccc3F)CC2)c1	0.9	1	0.9	-20	-11
O=C(Nc1ccccc1Oc1ccccc1)c1cccc([N+](=O)[O-])c1	0.8	0.9	0.8	11	-1
CCN1CCN(c2nc(-c3ccccn3)nc3ccccc23)CC1	1.2	0.9	0.9	9	17
COc1cc2c(cc1OC)CN(C(=S)Nc1c(C)cccc1C)CC2	0.9	1	0.8	-16	0
Cc1cc(N2CCCC2)nc2ccc(NC(=S)NCCCOC(C)C)cc12	1.1	1	1	-8	93*
CCc1ccc(C(C(=O)NCc2ccc(OC)cc2)N(CCOC)C(=O)Cc2cccs2)cc1 (stereo not given)	0.8	0.9	1	-1	15
O=C(CN1CCN(Cc2ccccc2)CC1)Nc1ccc2c(c1)CCC2	0.9	1	1.1	16	74*
CCCCN(C(=O)NC(=O)C1=C(N2CCOCC2)/C(=C/c2ccccc2)CC1)S(C)(=O)=O	0.8	1	1.1	12	1
O=C(CC1C(=O)N(c2ccccc2)C(=S)N1c1ccccc1)c1ccc(Br)cc1 (stereo not given)	0.8	0.8	0.8	13	51*
Cc1nc(-c2ccc3c(c2)OCO3)cs1	1	1	1	6	-4
OCC1(Cc2cccc(Cl)c2)CCCN(Cc2sc(N3CCCC3)nc2Cl)C1 (stereo not given)	0.8	1	0.9	29	14
Fc1cccc(Cl)c1Cn1nnc(-c2ccc(N3CCOCC3)cc2)n1	0.7	0.8	0.9	-3	1
CCOc1ccc(NC(=S)N(CCc2c(C)[nH]c3ccccc23)Cc2cccnc2)cc1	1	1	0.9	19	100*
O=C(NCCCO)C(=O)NCc1ccccn1	1.1	1.1	1.1	-3	6
Cc1ccc(COn2c(-c3ccc(Cl)cc3Cl)nc3ncccc32)cc1	0.8	0.9	0.9	71*	14
CCOC(=O)C1CCCN(C(=O)CS(=O)(=O)Cc2ccccc2)C1 (stereo not given)	0.9	0.9	0.9	60*	-2
Cc1ccc(CNCC(O)(c2ccccc2)c2ccc(F)cc2)cc1 (stereo not given)	1	0.9	0.9	75*	-1
CC(C)(C)c1ccccc1OCCOCCN1CCCCCC1	0.9	0.9	1	68*	96*
N#CC1=C(SCc2ccccc2)NC(=O)CC1c1ccc(O)cc1 (stereo not given)	1	1	1	12	28
O=C(NCCc1c[nH]c2ccccc12)Nc1cccc2ccccc12	0.8	0.9	0.9	2	-3
O=[N+]([O-])c1ccc(-c2nc(NCc3ccccc3)c3ccccc3n2)cc1	0.9	0.9	0.8	0	20
CCCOc1ccc(N2CC(C(=O)NCCc3ccc(OC)c(OC)c3)CC2=O)cc1 (stereo not given)	1	1.1	1	4	-3
CC(=O)N1CCN(c2ccc(OC[C@H]3CO[C@](Cn4ccnc4)(c4ccc(Cl)cc4Cl)O3)cc2)CC1	1	0.9	0.9	-45	89*
c1ccc2c(c1)oc1c(Nc3ccc(CN4CCOCC4)cc3)ncnc12	1	1.1	1	-19	89*
SMILES	Diaph act CS	PMI act hi M6P	PMI act	WT yeast gro inh	Lmaj promast
Cc1cc(NC(=O)COC(=O)C(Nc2ccc(C(F)(F)F)cc2Cl)C(C)C)no1 (stereo not given)	0.6	0.8	0.7	79*	11
Cc1ccc(SCCNC(=S)Nc2cc(C)ccc2C)cc1	0.8	1	1	75*	28
Cc1ccc(C(=O)C(C)OC(=O)c2ccccc2[N+](=O)[O-])cc1 (stereo not given)	0.9	0.9	1	-3	21
NC1=NC(=O)/C(=C\c2cc([N+](=O)[O-])ccc2Cl)S1	0.9	0.9	0.9	-9	19
CCN(CC)CCNCC(O)(c1ccc(Cl)cc1)c1ccc(Cl)cc1	1	1.1	1.1	15	72*
CC(NC(=O)COC(=O)[C@@H]1CCCN1S(=O)(=O)c1ccccc1F)C12CC3CC(CC(C3)C1)C2 (stereo not given in full)	0.9	1	1	2	96*
CCO[C@@H]1OC(C(=O)NCc2ccccc2)=C[C@H](c2csc3ccccc23)[C@H]1CCCO	0.6	0.8	0.8	39	34
C(=C\c1ccccc1)/CN1CCN(Cc2ccc3c(c2)OCCO3)CC1	1	1.1	1	5	92*
COCCCN=Cc1c(C)[nH]n(-c2ccc(Br)cc2Br)c1=O	1	1.1	1.2	1	-3
c1ccc2c(c1)CCN(c1nc(CN3CCOCC3)nc3sc4c(c13)CCCC4)C2	0.7	1.1	1.1	46	19
N=c1c2c(n(Cc3ccc([N+](=O)[O-])cc3)c3c1CCC3)CCCC2	0.9	1	1	67*	64*
O=C(CCNc1cccc(F)c1)c1cccc([N+](=O)[O-])c1	0.9	0.6	0.6	9	80*
Nn1c(SC/C=C/c2ccccc2)nnc1-c1cccnc1	1	1.1	1.1	2	0
CC(=O)C(Sc1ncnc2sc3c(c12)CCCC3)C(C)=O	0.9	1	1.1	76*	11
CCN(CC)c1ccc(/C=N/NC(=O)CNC(=O)c2ccccn2)cc1	0.9	1.1	1	6	0
CN(C(=O)COC(=O)c1ccccc1C(=O)N1CCN(c2ccccc2)CC1)c1ccccc1	0.9	1	1	14	0
CC(=O)Nc1ccc(OCC(=O)N(CC(C)C)C2CCS(=O)(=O)C2)cc1 (stereo not given)	0.9	1.1	1.3	-10	4
Cc1ccc2c(c1)c1c3n2CCN=C3CCC1	0.9	1.3	1.3	0	-4
CC1(C)Cc2nc3[nH]c(=S)n(-c4ccccc4)c(=O)c3cc2CO1	.	.	.	.	0
O=C(NCCO)c1cc([N+](=O)[O-])cc2c1C=Cc1ccccc1O2	1	1	1	-4	95*
O=C(NCCCN1CCOCC1)c1sc2cc(F)ccc2c1Cl	1	1.1	1.1	3	93*
O=C(CC(C(=O)N1CCc2ccccc21)n1ccnc1)NCc1ccccc1 (stereo not given)	0.9	1.1	1.1	-7	100*
CCN(c1ccccc1)S(=O)(=O)c1ccc(Cl)c(NC(=O)CSc2ncn[nH]2)c1	0.8	1	0.7	5	-3
O=C(Cn1sc2ccccc2c1=O)NC12CC3CC(CC(C3)C1)C2	0.9	0.3	0.2	-1	100*
CCOC(=O)C1=C(N)OC(CCl)=C(C#N)C1c1ccsc1 (stereo not given)	0.9	1.2	1.3	-19	57*
Cc1sc(NC(=O)CN(Cc2ccc(F)cc2)C(=O)C(C)(C)C)c(C(N)=O)c1C	0.8	0.9	0.9	-13	-2
O=C(NC1CCCC1)C(c1cccnc1)N(CCc1ccccc1)C(=O)c1ccco1 (stereo not given)	1	1	1	-15	13
